According to ChEMBL document CHEMBL3232919, “Imidazol-1-ylethylindazole voltage-gated sodium channel ligands are neuroprotective during optic neuritis in a mouse model of multiple sclerosis” (J Med Chem, 2014):

What was measured:
[1] = Displacement of [3H]sipatrigine from Wistar rat brain synaptosomes voltage-gated sodium channel by liquid scintillation counting; assay type: subcellular
Rattus norvegicus [2] = organism: Rattus norvegicus; assay: Neuroprotective activity in oxygen/glucose deprivation-induced Wistar rat hippocampal slice assessed as inhibition of cell death by measuring ATP level at 50 uM; assay type: functional
Rattus norvegicus [3] = organism: Rattus norvegicus; assay: Neuroprotective activity in oxygen/glucose deprivation-induced Wistar rat hippocampal slice assessed as inhibition of cell death by measuring ATP level at 30 uM normalized to tetrodotoxin; assay type: functional
[4] = Metabolic stability in rat liver microsomes assessed as drug turnover at 1 uM at 40 mins by LC-MS/MS analysis; assay type: ADME; details: read-out: Drug metabolism
Method in brief: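 Compound at 1 μM was incubated (n=2) with pooled rat liver microsomes (0.25 mg protein/ml) at 37°C for 0 and 40 min. Reactions were stopped with acetonitrile containing an internal standard, and parent disappearance was measured by LC-MS/MS. Percentage turnover was taken from peak heights relative to the zero-time samples.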

Rattus norvegicus [5] = organism: Rattus norvegicus; assay: Neuroprotective activity in oxygen/glucose deprivation-induced Wistar rat hippocampal slice assessed as inhibition of cell death by measuring ATP level; assay type: functional

| SMILES | IC50 [1] [µM] | inhibition at 50 µM (Rattus norvegicus [2]) [%] | inhibition (INH) (Rattus norvegicus [3]) [%] | metabolised at 40 min, 1 µM [4] [%] | EC50 (Rattus norvegicus [5]) [µM] |
| --- | --- | --- | --- | --- | --- |
| COc1ccc(C(=O)NCc2noc(-c3c4ccccc4nn3CCn3ccnc3)n2)cc1 | 6.2 | 55 |  |  |  |
| COc1cccc(S(=O)(=O)NCc2noc(-c3nn(CCn4ccnc4)c4ccccc34)n2)c1OC | > 500 | 37 |  |  |  |
| O=C(NCc1noc(-c2c3ccccc3nn2CCn2ccnc2)n1)c1ccc(OC(F)(F)F)cc1 | 0.7 | 31 |  |  |  |
| COc1ccccc1C(=O)NCc1noc(-c2c3ccccc3nn2CCn2ccnc2)n1 | 7.1 | 54 |  |  |  |
| O=C(NCc1noc(-c2c3ccccc3nn2CCc2cccs2)n1)c1ccccc1 | > 1000 | -2 |  |  |  |
| O=C(NCc1noc(-c2c3ccccc3nn2CCn2ccnc2)n1)c1cccc(F)c1F | 3.6 | 2 |  |  |  |
| NCc1noc(-c2nn(-c3ccccn3)c3ccccc23)n1 | 32 | -11 |  |  |  |
| Nc1nnc(-c2cccc(Cl)c2Cl)c(N)n1 [LAMOTRIGINE] |  |  | 33 |  |  |
| CC(C)(C)OC(=O)NCc1noc(-c2nn(CCn3ccnc3)c3ccccc23)n1 | 7.4 | 56 |  |  |  |
| NCc1noc(-c2c3ccccc3nn2CCn2ccnc2)n1 | 14 | 8 |  | 57 |  |
| NCc1noc(-c2c3ccccc3nn2Cc2ccccc2)n1 |  | 57 |  |  |  |
| O=S(=O)(NCc1noc(-c2nn(CCn3ccnc3)c3ccccc23)n1)c1ccc(OC(F)(F)F)cc1 | 4.9 | 0 |  |  |  |
| COc1ccc(C(=O)NCc2noc(-c3nn(CCn4ccnc4)c4ccccc34)n2)c(OC)c1OC | 5.3 | 37 |  |  |  |
| Cc1oncc1Cn1nc(-c2nc(CNC(=O)OC(C)(C)C)no2)c2ccccc21 | 339 | 39 |  |  |  |
| Cc1cc(C(=O)NCc2noc(-c3c4ccccc4nn3CCn3ccnc3)n2)ccc1[N+](=O)[O-] | 1.7 | 43 |  |  |  |
| NCc1noc(-c2nn(Cc3ccccc3)c3ccccc23)n1 |  |  |  |  | 35 |
| CC(C)(C)OC(=O)NCc1noc(-c2c3ccccc3nn2Cc2ccccn2)n1 | 23 | 42 |  |  |  |
| NCc1noc(-c2nn(CCn3ccnc3)c3ccccc23)n1 | 148 | -2 |  |  |  |
| CC(C)(C)OC(=O)NCc1noc(-c2nn(Cc3ccc(-n4cccn4)cc3)c3ccccc23)n1 | 617 | 20 |  |  |  |
| CC(C)(C)OC(=O)NCc1noc(-c2c3ccccc3nn2CCc2cccs2)n1 | 166 | 1 |  |  |  |
| O=C(NCc1noc(-c2nn(CCn3ccnc3)c3ccccc23)n1)c1cccc2[nH]ccc12 | 13 | 52 |  |  |  |
| Cc1ccccc1S(=O)(=O)NCc1noc(-c2nn(CCn3ccnc3)c3ccccc23)n1 | 4.9 | 57 |  |  |  |
| CC(C)(C)OC(=O)NCc1noc(-c2nn(Cc3ccc4c(c3)OCO4)c3ccccc23)n1 | 6 | -3 |  |  |  |
| O=S(=O)(NCc1noc(-c2c3ccccc3nn2CCn2ccnc2)n1)c1ccccc1 | 1.7 | 38 |  | 97 | 29.5 |
| O=S(=O)(NCc1noc(-c2nn(CCn3ccnc3)c3ccccc23)n1)c1cccc(C(F)(F)F)c1 | 2.1 | 38 |  |  |  |
